Measurements taken from ChEMBL document CHEMBL1806473, “Structure-based optimization of click-based histone deacetylase inhibitors” (Eur J Med Chem, 2011).

How the values were obtained:
SK-OV-3 = assay: Antiproliferative activity against human SKOV3 cells by SRB assay; format: functional
In short: (§1)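 Tested in the NCI in vitro human tumor cell line screen, run by the National Cancer Institute. Each compound was given at five concentrations (100, 10, 1.0, 0.1 and 0.01 μM). GI50 is the drug concentration that reduces growth of treated cells to half that of control cells during drug incubation, judged from the SRB signal.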

A498 [1] = assay: Antiproliferative activity against human A498 cells by SRB assay; format: functional; in short: as §1
K562 [2] = assay: Cytotoxicity against human K562 cells; format: cell-based
Malme-3M [3] = assay: Cytotoxicity against human MALME-3M cells; format: cell-based
In short: (§2)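 Tested in the NCI in vitro disease-oriented human tumour cell line screen, with screening performed by NCI. Growth was read by SRB signal over the drug incubation period at five concentrations: 100, 10, 1.0, 0.1 and 0.01 μM. GI50 is the concentration that reduces growth of treated cells to half that of control cells.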

PC-3 = assay: Antiproliferative activity against human PC3 cells by SRB assay; format: functional; in short: as §1
HL-60(TB) = assay: Antiproliferative activity against human HL-60(TB) cells by SRB assay; format: functional; in short: as §2
UACC-257 [4] = assay: Cytotoxicity against human UACC257 cells; format: cell-based
In short: (§3)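 Screened by NCI in its in vitro disease-oriented human tumour cell line panel. Compounds tested at five concentrations (100, 10, 1.0, 0.1 and 0.01 μM). Growth read by sulforhodamine B (SRB) signal. GI50 is the concentration reducing growth of treated cells to half that of control cells during the drug incubation.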

CCRF-CEM [5] = assay: Antiproliferative activity against human CCRF-CEM cells by SRB assay; format: functional; in short: as §1
A498 [6] = assay: Cytotoxicity against human A498 cells; format: cell-based
ACHN = assay: Antiproliferative activity against human ACHN cells by SRB assay; format: functional; in short: as §1
NCI-H522 = assay: Cytotoxicity against human NCI-H522 cells; format: cell-based; in short: as §2
KM12 = assay: Antiproliferative activity against human KM12 cells by SRB assay; format: functional; in short: as §1
HOP-92 [7] = assay: Antiproliferative activity against human HOP92 cells by SRB assay; format: functional; in short: as §1
BT-549 = assay: Cytotoxicity against human BT549 cells; format: cell-based
OVCAR-5 [8] = assay: Antiproliferative activity against human OVCAR5 cells by SRB assay; format: functional; in short: as §1
OVCAR-4 [9] = assay: Cytotoxicity against human OVCAR4 cells; format: cell-based
COLO 205 [10] = assay: Cytotoxicity against human COLO205 cells; format: cell-based; in short: as §2
U-251 = assay: Antiproliferative activity against human U251 cells by SRB assay; format: functional
In short: (§4)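 Cell growth was tested in the NIH in vitro disease-oriented human tumor cell line screen, which NCI ran for these compounds. Compounds were tested at five concentrations (100, 10, 1.0, 0.1 and 0.01 μM), and growth was read by SRB signal. GI50 is the drug concentration that reduces growth of treated cells to half that of control cells during drug incubation.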

NCI-H226 = assay: Antiproliferative activity against human NCI-H226 cells by SRB assay; format: functional; in short: as §1
MDA-MB-231 = assay: Antiproliferative activity against human MDA-MB-231 cells by SRB assay; format: functional; in short: as §1
IGROV-1 [11] = assay: Antiproliferative activity against human IGROV1 cells by SRB assay; format: functional; in short: as §1
MDA-MB-435 [12] = assay: Antiproliferative activity against human MDA-MB-435 cells by SRB assay; format: functional; in short: as §1
NCI-H460 = assay: Antiproliferative activity against human NCI-H460 cells by SRB assay; format: functional; in short: as §1
K562 [13] = assay: Antiproliferative activity against human K562 cells by SRB assay; format: functional; in short: as §1
MDA-MB-435 [14] = assay: Cytotoxicity against human MDA-MB-435 cells; format: cell-based
DU-145 [15] = assay: Cytotoxicity against human DU145 cells; format: cell-based; in short: as §2
A549 = assay: Antiproliferative activity against human A549 cells by SRB assay; format: functional; in short: as §1
786-0 = assay: Antiproliferative activity against human 786-0 cells by SRB assay; format: functional; in short: as §1
SW-620 = assay: Antiproliferative activity against human SW620 cells by SRB assay; format: functional; in short: as §4
HOP-62 = assay: Antiproliferative activity against human HOP62 cells by SRB assay; format: functional; in short: as §1
T47D = assay: Cytotoxicity against human T47D cells; format: cell-based; in short: as §3
SF-268 = assay: Cytotoxicity against human SF268 cells; format: cell-based; in short: as §2
SR = assay: Antiproliferative activity against human SR cells by SRB assay; format: functional; in short: as §4
NCI-H23 [16] = assay: Cytotoxicity against human NCI-H23 cells; format: cell-based
MOLT-4 = assay: Antiproliferative activity against human MOLT4 cells by SRB assay; format: functional; in short: as §1
RPMI-8226 = assay: Cytotoxicity against human RPMI8226 cells; format: cell-based; in short: as §2
HCT-116 = assay: Cytotoxicity against human HCT116 cells; format: cell-based; in short: as §2
RXF 393 [17] = assay: Cytotoxicity against human RXF393 cells; format: cell-based; in short: as §2
OVCAR-4 [18] = assay: Antiproliferative activity against human OVCAR4 cells by SRB assay; format: functional; in short: as §1
NCI-H23 [19] = assay: Antiproliferative activity against human NCI-H23 cells by SRB assay; format: functional; in short: as §1
HCT-15 [20] = assay: Antiproliferative activity against human HCT15 cells by SRB assay; format: functional; in short: as §1
DU-145 [21] = assay: Antiproliferative activity against human DU145 cells by SRB assay; format: functional; in short: as §1
CAKI-1 = assay: Antiproliferative activity against human Caki1 cells by SRB assay; format: functional; in short: as §1
CCRF-CEM [22] = assay: Cytotoxicity against human CCRF-CEM cells; format: cell-based
RXF 393 [23] = assay: Antiproliferative activity against human RXF393 cells by SRB assay; format: functional; in short: as §1
TK-10 [24] = assay: Antiproliferative activity against human TK10 cells by SRB assay; format: functional; in short: as §4
UO-31 = assay: Cytotoxicity against human UO31 cells; format: cell-based; in short: as §3
OVCAR-5 [25] = assay: Cytotoxicity against human OVCAR5 cells; format: cell-based; in short: as §2
LOX IMVI = assay: Cytotoxicity against human LOXIMVI cells; format: cell-based
Malme-3M [26] = assay: Antiproliferative activity against human MALME-3M cells by SRB assay; format: functional; in short: as §1
M14 [27] = assay: Antiproliferative activity against human M14 cells by SRB assay; format: functional; in short: as §1
SK-MEL-5 = assay: Cytotoxicity against human SK-MEL-5 cells; format: cell-based
HOP-92 [28] = assay: Cytotoxicity against human HOP92 cells; format: cell-based
Histone deacetylase = assay: Inhibition of HDAC in human HeLa cells using Ac-Arg-Gly-Lys(Ac)-AMC as fluorescent substrate after 20 mins by fluorescence assay; format: cell-based
M14 [29] = assay: Cytotoxicity against human M14 cells; format: cell-based
NCI-H322M = assay: Cytotoxicity against human NCI-H322M cells; format: cell-based
COLO 205 [30] = assay: Antiproliferative activity against human COLO205 cells by SRB assay; format: functional; in short: as §1
IGROV-1 [31] = assay: Cytotoxicity against human IGROV1 cells; format: cell-based
TK-10 [32] = assay: Cytotoxicity against human TK10 cells; format: cell-based; in short: as §3
UACC-257 [33] = assay: Antiproliferative activity against human UACC257 cells by SRB assay; format: functional; in short: as §4
SNB-19 = assay: Antiproliferative activity against human SNB19 cells by SRB assay; format: functional; in short: as §1
EKVX = assay: Antiproliferative activity against human EKVX cells by SRB assay; format: functional; in short: as §1
HCT-15 [34] = assay: Cytotoxicity against human HCT15 cells; format: cell-based; in short: as §2

For `CC(/C=C/c1ccccc1)n1cc(/C=C/C(=O)NO)nn1` (stereo not drawn), the GI50 (SK-OV-3) was 1170 nM, the GI50 (A498 [1]) was 472 nM and the LC50 (K562 [2]) was > 100000 nM. It also gave an LC50 (Malme-3M [3]) of 51900 nM, a GI50 (PC-3) of 890 nM and a GI50 (HL-60(TB)) of 269 nM. The LC50 (UACC-257 [4]) was > 100000 nM, the GI50 (CCRF-CEM [5]) was 442 nM and the LC50 (A498 [6]) was 4830 nM. The GI50 (ACHN) was 765 nM, the LC50 (NCI-H522) was 3620 nM and the GI50 (KM12) was 1290 nM. The GI50 (HOP-92 [7]) was 677 nM, the LC50 (BT-549) was > 100000 nM and the GI50 (OVCAR-5 [8]) was 488 nM. For the same compound, the LC50 (OVCAR-4 [9]) was 18300 nM, the LC50 (COLO 205 [10]) was 5200 nM and the GI50 (U-251) was 777 nM. For the same compound, the GI50 (NCI-H226) was 2350 nM, the GI50 (MDA-MB-231) was 1380 nM and the GI50 (IGROV-1 [11]) was 564 nM. The GI50 (MDA-MB-435 [12]) was 440 nM, the GI50 (NCI-H460) was 612 nM and the GI50 (K562 [13]) was 355 nM. For the same compound, the LC50 (MDA-MB-435 [14]) was 30800 nM, the LC50 (DU-145 [15]) was > 100000 nM and the GI50 (A549) was 1470 nM. For the same compound, the GI50 (786-0) was 1640 nM, the GI50 (SW-620) was 383 nM and the GI50 (HOP-62) was 1340 nM. The LC50 (T47D) was 7630 nM, the LC50 (SF-268) was 12200 nM and the GI50 (SR) was 385 nM. For the same compound, the LC50 (NCI-H23 [16]) was 6610 nM, the GI50 (MOLT-4) was 377 nM and the LC50 (RPMI-8226) was > 100000 nM. The LC50 (HCT-116) was 3810 nM, the LC50 (RXF 393 [17]) was > 100000 nM and the GI50 (OVCAR-4 [18]) was 636 nM. It also gave a GI50 (NCI-H23 [19]) of 1250 nM, a GI50 (HCT-15 [20]) of 2090 nM and a GI50 (DU-145 [21]) of 803 nM. The GI50 (CAKI-1) was 401 nM, the LC50 (CCRF-CEM [22]) was > 100000 nM and the GI50 (RXF 393 [23]) was 1410 nM. For the same compound, the GI50 (TK-10 [24]) was 582 nM, the LC50 (UO-31) was 66700 nM and the LC50 (OVCAR-5 [25]) was > 100000 nM. For the same compound, the LC50 (LOX IMVI) was 4120 nM, the GI50 (Malme-3M [26]) was 279 nM and the GI50 (M14 [27]) was 777 nM. The LC50 (SK-MEL-5) was 4520 nM, the LC50 (HOP-92 [28]) was 7530 nM and the IC50 (Histone deacetylase) was 62 nM. For the same compound, the LC50 (M14 [29]) was 9080 nM, the LC50 (NCI-H322M) was > 100000 nM and the GI50 (COLO 205 [30]) was 469 nM. For the same compound, the LC50 (IGROV-1 [31]) was 5740 nM, the LC50 (TK-10 [32]) was 31900 nM and the GI50 (UACC-257 [33]) was 1350 nM. For the same compound, the GI50 (SNB-19) was 1870 nM, the GI50 (EKVX) was 2090 nM and the LC50 (HCT-15 [34]) was 42800 nM.
